Sampled rows, rich in hits. Any-hit rate of the full collection: about 4.9%.
APP 5'UTR act: activators of APP 5'UTR luciferase reporter, primary screen, SH-SY5Y cells; SH-SY5Y APP 5'UTR luciferase reporter, luminescence; zero percent = DMSO vehicle wells; activation, % at 2 µM; 1% of 190,000 active; AID 1276, 2008;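 active = activation above a set limit, based on mean plus 3 SD of controls, cut at about 140% in these data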
STAT3 act: IL-6 driven STAT3 reporter potentiators, primary screen, U3A cells, luciferase, luminescence, MLSCN library; IL-6 STAT3-luciferase reporter; 100% = signal with IL-6 EC80 alone; 0.91% of 190,000 active; activation (% of control), % at 5.6 µM;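 active = activation above the screen-wide mean of compound activation plus 3 SD, cut at about 130% in these data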;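 also: 0% = background luminescence of wells with medium and substrate only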
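Assay system – human STAT1-deficient U3A cells with stable STAT3-luciferase reporter · Also added – IL-6 (33 ng/mL) · Schedule – compound 1 h, then IL-6 6 h at 37 °C · Technique – reporter luminescence signal · Evaluation – % activation versus median of IL-6-stimulated wells · Benchmarks – IL-6-only wells as 100% reference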
STAT3 inh: IL-6 driven STAT3 reporter inhibitors, primary screen, U3A cells, luciferase, luminescence, MLSCN library; 0.89% of 190,000 active; AID 862, 2007; inhibition, % at 5.5 µM; IL-6 STAT3-luciferase reporter; host cell line lacks STAT1;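 active = inhibition above the mean inhibition across all screened compounds plus 3 SD, cut at about 44% in these data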;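 also: 0% = DMSO only wells and 100% = 100 µM nifuroxazide control wells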
NF-kB expr up: activators of NF-kB expression in neurons, primary screen, cell-based, HTS; human neuronal cells, NF-kB reporter expression; stronger effect = higher value; fold change at 12.5 µM; 1.6% of 190,000 active; AID 1239, 2008; in the data active = fold change above about 3.3
STAT1 activator: STAT1 signaling activators, primary screen, cell-based, HTS, luciferase reporter | AID 932, 2007 | activation (% of control), % at 5.5 µM | 2.6% of 200,000 active | NIH 3T3 STAT1-luciferase reporter, IFN-gamma, luminescence; 100% = IFN-gamma alone, no compound;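 active = activation above the screen-wide mean activation plus 3 SD, cut at about 130% in these data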;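 also: raw ratio to IFN-gamma control signal so 100% means no change and 0% no light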
STAT1 inh: STAT1 signaling inhibitors, primary screen, cell-based, HTS, luciferase reporter | AID 920, 2007 | 0.35% of 200,000 active | NIH 3T3 STAT1-luciferase reporter, IFN-gamma, luminescence | inhibition, % at 5.5 µM;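 active = inhibition above a set limit, the mean inhibition across all tested compounds plus 3 SD, cut at about 34% in these data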;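 also: 0% = IFN-gamma with DMSO and 100% = IFN-gamma with 300 µM nifuroxazide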
* marks the source's active call; other numbers are inactive results.

How did O=c1oc2ccccc2cc1-c1cn2ccccc2n1 do in these assays?
APP 5'UTR act: 32; STAT3 act: 20; STAT3 inh: 96*; NF-kB expr up: 0.67; STAT1 activator: 23; STAT1 inh: 81*

Results for O=[N+]([O-])c1cc(/C=N/N2CCN(c3ccccc3)CC2)ccc1Cl ?
APP 5'UTR act: -8; STAT3 act: 90; STAT3 inh: 14; NF-kB expr up: 1.1; STAT1 activator: 108; STAT1 inh: -8

How did Cc1ccc(C(=O)NCCCc2ccccc2)c(C)c1 do in these assays?
APP 5'UTR act: 160*; STAT3 act: 101; STAT3 inh: 6; NF-kB expr up: 1.1; STAT1 activator: 136*; STAT1 inh: -41

What do the screens show for `CSCCNC(=O)c1ccc(C(C)(C)C)cc1`?
APP 5'UTR act: -5; STAT3 act: 99; STAT3 inh: 4; NF-kB expr up: 5.4*; STAT1 activator: 98; STAT1 inh: 2

How did O=C(N/N=C1\CCc2ccccc21)c1ccc(O)cc1 do in these assays?
APP 5'UTR act: 138*; STAT3 act: 90; STAT3 inh: 16; NF-kB expr up: 3.3; STAT1 activator: 142*; STAT1 inh: -50

What do the screens show for `O=C(Nc1nccs1)c1ccc2c(=O)n3c(nc2c1)CCCCC3`?
APP 5'UTR act: 66; STAT3 act: 107; STAT3 inh: -8; NF-kB expr up: 1.2; STAT1 activator: 132*; STAT1 inh: -35

Results for Cc1ccc(NCCC(=O)c2cccs2)cc1 ?
APP 5'UTR act: 22; STAT3 act: 82; STAT3 inh: 26; NF-kB expr up: 0.88; STAT1 activator: 150*; STAT1 inh: -59

How did CCOC(=O)c1c(C)oc2c1c(C(c1cccnc1)N1CCCCC1)c(O)c1ccccc12 (stereo unspecified) do in these assays?
APP 5'UTR act: 79; STAT3 act: 131; STAT3 inh: -30; NF-kB expr up: 6.6*; STAT1 activator: 101; STAT1 inh: -1

How did CCN=c1scc(-c2ccco2)n1/N=C/c1ccc(OC)c(O)c1 do in these assays?
APP 5'UTR act: 182*; STAT3 act: 84; STAT3 inh: 24; NF-kB expr up: 4*; STAT1 activator: 90; STAT1 inh: 11

What do the screens show for `Fc1ccccc1NC(=S)N1CCC(c2ccccc2)C1` (stereo unspecified)?
APP 5'UTR act: 61; STAT3 act: 108; STAT3 inh: -3; NF-kB expr up: 2.5; STAT1 activator: 146*; STAT1 inh: -49

Results for C/C=C/C=C/C(=O)Nc1nccs1 ?
APP 5'UTR act: -6; STAT3 act: 102; STAT3 inh: -3; NF-kB expr up: 1.7; STAT1 activator: 112; STAT1 inh: -13

Results for COc1ccc(/C(N)=N/OC(=O)c2ccc3c(c2)OCO3)cc1OC ?
APP 5'UTR act: 44; STAT3 act: 110; STAT3 inh: -7; NF-kB expr up: 2.1; STAT1 activator: 116; STAT1 inh: -18

What do the screens show for `O=C(CCCc1ccccc1)NCCC1=CCCCC1`?
APP 5'UTR act: -16; STAT3 act: 114; STAT3 inh: -4; NF-kB expr up: 1.3; STAT1 activator: 136*; STAT1 inh: -41

What do the screens show for `Cc1ccc(Nc2nc(N)c(C#N)c(CC#N)c2C#N)cc1`?
APP 5'UTR act: 54; STAT3 act: 81; STAT3 inh: 27; NF-kB expr up: 1.3; STAT1 activator: 102; STAT1 inh: -5

What do the screens show for `c1ccc(-c2ccc(-c3nc(-c4cccnc4)no3)cc2)cc1`?
APP 5'UTR act: 136*; STAT3 act: 98; STAT3 inh: 8; NF-kB expr up: 5.3*; STAT1 activator: 137*; STAT1 inh: -39

What do the screens show for `Cn1c(CC(=O)Nc2ccccc2)c(Sc2ccccc2)c2ccccc21`?
APP 5'UTR act: -1; STAT3 act: 135*; STAT3 inh: -36; NF-kB expr up: 0.87; STAT1 activator: 99; STAT1 inh: 1

What do the screens show for `CN1C2C=C3C(C#N)=C(N)C(C#N)(C#N)[C@H](c4c(F)cccc4F)[C@H]3C1CC2` (stereo partly specified)?
APP 5'UTR act: -47; STAT3 act: 101; STAT3 inh: 3; NF-kB expr up: 1.3; STAT1 activator: 100; STAT1 inh: 0

Compound activity: PubChem, several laboratories
